# Key:
# [1] = Kinetic solubility of the compound in water at pH 7 by HPLC analysis; format: physicochemical; details: read-out: Kinetic_solubility
# [2] = Metabolic stability of the compound in human liver microsomes assessed as compound remaining after 1 hr; format: ADME, Microsome; details: read-out: Stability
# How it was run: (§1)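 Pooled human or CD-1 mouse liver microsomes incubated with compound for 1 h. Percentage of compound remaining calculated from analyte/internal standard peak area ratios.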
# [3] = Metabolic stability of the compound in CD-1 mouse liver microsomes assessed as compound remaining after 1 hr; format: ADME, Microsome; details: read-out: Stability; how it was run: as §1
# [4] = system: Mycobacterium tuberculosis; assay: Antimicrobial activity against Mycobacterium tuberculosis infected in BALB/c mouse assessed as fold reduction in lung CFU at 100 mg/kg, po administered 11 days after post infection qd for 5 days per week for 3 weeks relative to PA-824; format: functional
# How it was run: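 Groups of 7 M. tb-infected BALB/c mice dosed orally at 100 mg/kg daily, 5 days/week for 3 weeks, starting on day 11 postinfection. Readout is the average lung CFU reduction in treated mice divided by the average CFU reduction in mice given the reference nitroimidazooxazine.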
# [5] = Ratio AUC (0 to infinity) in CD-1 mouse lung to AUC (0 to infinity) in CD-1 mouse plasma at 40 mg/kg, po; format: ADME, organism-based; design: dose 40 mg/kg, route oral; details: read-out: Ratio AUC
# How it was run: (§2)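 CD-1 mice given a single oral dose of 40 mg/kg, suspended in 0.5% carboxymethylcellulose/0.08% Tween 80 in water. Plasma and lung samples quantified by LC-MS/MS. AUC extrapolated to infinity. Lung/plasma ratio is lung AUC divided by plasma AUC.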
# [6] = AUC (0 to infinity) in CD-1 mouse lung at 40 mg/kg, po; format: ADME, organism-based; design: dose 40 mg/kg, route oral, time infinity; how it was run: as §2
# [7] = Cmax in CD-1 mouse plasma at 40 mg/kg, po; format: ADME, organism-based; design: dose 40 mg/kg, route oral; how it was run: as §2
# [8] = Cmax in CD-1 mouse lung at 40 mg/kg, po; format: ADME, organism-based; design: dose 40 mg/kg, route oral; how it was run: as §2
# [9] = AUC (0 to infinity) in CD-1 mouse plasma at 40 mg/kg, po; format: ADME, organism-based; design: dose 40 mg/kg, route oral, time infinity; how it was run: as §2
# [10] = Half life in CD-1 mouse plasma at 40 mg/kg, po; format: ADME, organism-based; design: dose 40 mg/kg, route oral; how it was run: as §2
# [11] = system: Mycobacterium tuberculosis; assay: Antimicrobial activity against Mycobacterium tuberculosis infected in BALB/c mouse assessed as fold reduction in lung CFU at 100 mg/kg, po administered 70 days after post infection qd for 5 days per week for 3 weeks relative to OPC-67683; format: functional
# How it was run: (§3)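 Chronic infection model in M. tb-infected BALB/c mice: oral dosing at 100 mg/kg daily, 5 days/week for 3 weeks, beginning about 70 days postinfection. Result expressed as fold lung CFU reduction relative to the reference drug.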
# [12] = Half life in CD-1 mouse lung at 40 mg/kg, po; format: ADME, organism-based; design: dose 40 mg/kg, route oral; how it was run: as §2
# [13] = system: Mycobacterium tuberculosis; assay: Antimicrobial activity against Mycobacterium tuberculosis infected in BALB/c mouse assessed as fold reduction in lung CFU at 100 mg/kg, po administered 70 days after post infection qd for 5 days per week for 3 weeks; format: functional; how it was run: as §3
# [14] = system: Mycobacterium tuberculosis; assay: Antimicrobial activity against Mycobacterium tuberculosis infected in chronic BALB/c mouse infection model assessed as fold reduction in lung CFU at 100 mg/kg, po dministered 50 days after post infection qd for 5 days per week for 3 weeks; format: functional
# [15] = Octanol-water partition coefficient, log P of the compound by shake-flask method; format: physicochemical
# How it was run: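 Octanol-water partition coefficient measured by the shake-flask method.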
# [16] = Thermodynamic solubility of the compound at pH 1; format: physicochemical; details: buffer, read-out: Therm_solubility
# [17] = Thermodynamic solubility of the compound at pH 7.4; format: physicochemical; details: buffer, read-out: Therm_solubility
# Salmonella typhimurium [18] = assay: Induction of mutagenesis in Salmonella Typhimurium TA98 in absence of rat liver S9 fraction by Ames test; format: toxicity, organism-based; details: salmonella enterica subsp. enterica serovar typhimurium
# How it was run: (§4)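 MicroAmes reverse mutation screen in Salmonella TA98 and TA100, preincubated with and without rat liver S9, at 0.25-250 μg/well.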
# Salmonella typhimurium [19] = assay: Induction of mutagenesis in Salmonella Typhimurium TA98 in presence of rat liver S9 fraction by Ames test; format: toxicity, organism-based; details: salmonella enterica subsp. enterica serovar typhimurium; how it was run: as §4
# Salmonella typhimurium [20] = assay: Induction of mutagenesis in Salmonella Typhimurium TA100 in presence of rat liver S9 fraction by Ames test; format: toxicity, organism-based; details: salmonella enterica subsp. enterica serovar typhimurium; how it was run: as §4
# Salmonella typhimurium [21] = assay: Induction of mutagenesis in Salmonella Typhimurium TA100 in absence of rat liver S9 fraction by Ames test; format: toxicity, organism-based; details: salmonella enterica subsp. enterica serovar typhimurium; how it was run: as §4
# [22] = Plasma protein binding in human at 10 uM; format: ADME, cell-free; details: read-out: PPB (converted)
# How it was run: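 Human plasma protein binding measured by equilibrium dialysis, with overnight incubation of compound at 10 μM containing 1% DMSO.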
compound,measurement,setting,value
O=C(N[C@@H]1COc2nc([N+](=O)[O-])cn2C1)c1ccc(OC(F)(F)F)cc1,solubility kinetic,[1],109 µg/mL
CN(C(=O)c1ccc(OC(F)(F)F)cc1)[C@@H]1COc2nc([N+](=O)[O-])cn2C1,solubility kinetic,[1],17 µg/mL
O=[N+]([O-])c1cn2c(n1)OC[C@@H](NS(=O)(=O)c1ccc(OC(F)(F)F)cc1)C2,solubility kinetic,[1],6.1 µg/mL
CN([C@@H]1COc2nc([N+](=O)[O-])cn2C1)S(=O)(=O)c1ccc(OC(F)(F)F)cc1,solubility kinetic,[1],15 µg/mL
O=C(CN[C@@H]1COc2nc([N+](=O)[O-])cn2C1)c1ccc(OC(F)(F)F)cc1,solubility kinetic,[1],21 µg/mL
O=C(Nc1ccc(OC(F)(F)F)cc1)N[C@@H]1COc2nc([N+](=O)[O-])cn2C1,solubility kinetic,[1],93 µg/mL
O=C(N[C@@H]1COc2nc([N+](=O)[O-])cn2C1)OCc1ccc(-c2ccc(OC(F)(F)F)cc2)cc1,solubility kinetic,[1],0.67 µg/mL
O=C(Nc1cccc(-c2ccc(OC(F)(F)F)cc2)c1)N[C@@H]1COc2nc([N+](=O)[O-])cn2C1,remaining at 1 h,[2],86%
same,remaining at 1 h,[3],88%
same,fold change (FC),[4],<0.01
same,solubility kinetic,[1],3 µg/mL
O=C(Nc1ccc(-c2ccc(OC(F)(F)F)cc2)cc1)N[C@@H]1COc2nc([N+](=O)[O-])cn2C1,remaining at 1 h,[2],91%
same,Kp,[5],> 9
same,remaining at 1 h,[3],90%
same,AUC(0-inf),[6],> 60000 ng·h/mL
same,fold change (FC),[4],1
same,Cmax,[7],480 ng/mL
same,solubility kinetic,[1],0.17 µg/mL
same,Cmax,[8],4700 ng/mL
same,AUC(0-inf),[9],6610 ng·h/mL
same,half-life,[10],6.3 h
O=C(NCc1ccc(-c2ccc(OC(F)(F)F)cc2)cc1)N[C@@H]1COc2nc([N+](=O)[O-])cn2C1,solubility kinetic,[1],0.94 µg/mL
O=C(Nc1cccc(-c2ccc(OC(F)(F)F)cc2)c1)O[C@@H]1COc2nc([N+](=O)[O-])cn2C1,remaining at 1 h,[2],88%
same,remaining at 1 h,[3],93%
same,fold change (FC),[4],3.4
same,solubility kinetic,[1],0.07 µg/mL
O=C(Nc1cccc(-c2ccc(C(F)(F)F)nc2)c1)O[C@@H]1COc2nc([N+](=O)[O-])cn2C1,remaining at 1 h,[2],89%
same,remaining at 1 h,[3],80%
same,fold change (FC),[4],0.02
same,solubility kinetic,[1],5.8 µg/mL
O=C(Nc1ccc(-c2ccc(OC(F)(F)F)cc2)cc1)O[C@@H]1COc2nc([N+](=O)[O-])cn2C1,remaining at 1 h,[2],100%
same,Kp,[5],> 3
same,remaining at 1 h,[3],98%
same,AUC(0-inf),[6],> 136000 ng·h/mL
same,fold change (FC),[4],5
same,fold change (FC),[11],0.35
same,Cmax,[7],520 ng/mL
same,Cmax,[8],6900 ng/mL
same,AUC(0-inf),[9],44900 ng·h/mL
same,half-life,[10],62.3 h
O=C(NCc1ccc(-c2ccc(OC(F)(F)F)cc2)cc1)O[C@@H]1COc2nc([N+](=O)[O-])cn2C1,solubility kinetic,[1],0.34 µg/mL
O=C(O[C@@H]1COc2nc([N+](=O)[O-])cn2C1)N1CC[C@H](Oc2ccc(OC(F)(F)F)cc2)C1,solubility kinetic,[1],21 µg/mL
O=C(O[C@@H]1COc2nc([N+](=O)[O-])cn2C1)N1CCC(Oc2ccc(C(F)(F)F)nc2)CC1,solubility kinetic,[1],94 µg/mL
CN(Cc1ccc(OC(F)(F)F)cc1)C1CCN(C(=O)O[C@@H]2COc3nc([N+](=O)[O-])cn3C2)CC1,solubility kinetic,[1],11 µg/mL
O=C(COc1ccc(-c2ccc(OC(F)(F)F)cc2)cc1)N[C@@H]1COc2nc([N+](=O)[O-])cn2C1,solubility kinetic,[1],0.96 µg/mL
O=C(Cc1ccc(-c2ccc(OC(F)(F)F)cc2)cc1)N[C@@H]1COc2nc([N+](=O)[O-])cn2C1,solubility kinetic,[1],1.8 µg/mL
O=C(CO[C@@H]1COc2nc([N+](=O)[O-])cn2C1)Nc1ccc(OC(F)(F)F)cc1,remaining at 1 h,[2],100%
same,remaining at 1 h,[3],85%
same,fold change (FC),[4],0.33
same,solubility kinetic,[1],68 µg/mL
CN(C(=O)N(C)[C@@H]1COc2nc([N+](=O)[O-])cn2C1)c1ccc(OC(F)(F)F)cc1,solubility kinetic,[1],38 µg/mL
O=[N+]([O-])c1cn2c(n1)OC[C@@H](NC(=S)Nc1ccc(OC(F)(F)F)cc1)C2,solubility kinetic,[1],12 µg/mL
O=C(NCc1ccc(OC(F)(F)F)cc1)N[C@@H]1COc2nc([N+](=O)[O-])cn2C1,solubility kinetic,[1],32 µg/mL
O=C(Nc1ccc(OC(F)(F)F)cc1)O[C@@H]1COc2nc([N+](=O)[O-])cn2C1,remaining at 1 h,[2],88%
same,Kp,[5],1.5
same,remaining at 1 h,[3],89%
same,half-life,[12],4.1 h
same,AUC(0-inf),[6],43300 ng·h/mL
same,fold change (FC),[4],0.39
same,fold change (FC),[11],0.02
same,Cmax,[7],1400 ng/mL
same,solubility kinetic,[1],5.4 µg/mL
same,Cmax,[8],3800 ng/mL
same,AUC(0-inf),[9],28500 ng·h/mL
same,half-life,[10],9.8 h
CN(C(=O)O[C@@H]1COc2nc([N+](=O)[O-])cn2C1)c1ccc(OC(F)(F)F)cc1,remaining at 1 h,[2],37%
same,remaining at 1 h,[3],1%
same,fold change (FC),[4],5.3
same,solubility kinetic,[1],18 µg/mL
O=C(NCc1ccc(OC(F)(F)F)cc1)O[C@@H]1COc2nc([N+](=O)[O-])cn2C1,solubility kinetic,[1],10 µg/mL
C[C@]1(COc2ccc(N3CCC(Oc4ccc(OC(F)(F)F)cc4)CC3)cc2)Cn2cc([N+](=O)[O-])nc2O1,fold change (FC),[13],3
same,fold change (FC),[14],3
O=C(COc1ccc(OC(F)(F)F)cc1)N[C@@H]1COc2nc([N+](=O)[O-])cn2C1,solubility kinetic,[1],43 µg/mL
O=[N+]([O-])c1cn2c(n1)OC[C@@H](NCc1ccc(OC(F)(F)F)cc1)C2,solubility kinetic,[1],131 µg/mL
O=[N+]([O-])c1cn2c(n1)OC[C@@H](OCc1ccc(OC(F)(F)F)cc1)C2 [PRETOMANID],logP,[15],2.52
same,fold change (FC),[13],2
same,solubility thermodynamic,[16],30 µM
same,solubility thermodynamic,[17],30 µM
same,Activity,Salmonella typhimurium [18],Non-toxic
same,Activity,Salmonella typhimurium [19],Non-toxic
same,Activity,Salmonella typhimurium [20],Non-toxic
same,Activity,Salmonella typhimurium [21],Non-toxic
same,fraction unbound at 10 µM,[22],0.06

# Reference: ChEMBL document CHEMBL1944507, “Structure-activity relationships for amide-, carbamate-, and urea-linked analogues of the tuberculosis drug (6S)-2-nitro-6-{[4-(trifluoromethoxy)benzyl]oxy}-6,7-dihydro-5H-imidazo[2,1-b][1,3]oxazine (PA-824)” (J Med Chem, 2012)
